Changes are numbered by the printed parent chain.
What was measured:
[1] = biological target: T1, RGS17-RH (Homo sapiens, UniProt Q9UGC6); test: DACM cysteine labeling of RGS17-RH after pre-incubation; format: biochemical; details: 10-fold molar excess compound (20 μM) over 2 μM RGS17-RH, 30 min pre-incubation
T1 sequence (Q9UGC6 72-206): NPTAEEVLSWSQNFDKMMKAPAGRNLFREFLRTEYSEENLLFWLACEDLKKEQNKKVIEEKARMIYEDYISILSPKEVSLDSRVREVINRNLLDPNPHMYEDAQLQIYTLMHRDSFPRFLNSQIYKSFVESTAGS
Procedure, shortened: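 RGS17-RH, or buffer alone, was pre-incubated 30 min at ambient temperature with compound (final 2 μM protein, 20 μM compound; NEM as comparator). The buffer was 20 mM K₂HPO₄, 100 mM NaCl, 2 mM NaN₃, pH 7.6. DACM was then added, and fluorescence (ex 385/em 440 nm) was read for 1,000 s. Slopes were normalised to no-protein (0%) and protein without compound (100%). Mean of n=3 ± S.D.; one-way ANOVA.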

[2] = biological target: T1, RGS17-RH; test: Differential scanning fluorimetry; format: binding; details: 1 mM fragment, 10 μM RGS17-RH
Procedure, shortened: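 10 μM RGS17-RH was incubated 30 min at ambient temperature with 1 mM fragment or DMSO control. 2X Sypro Orange was then added, and fluorescence was recorded from 20 to 80 °C. Tm was calculated from the melt curves. Mean of n=3 ± S.E.M.; one-way ANOVA with multiple comparisons.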

[3] = biological target: T2, RGS17-RH C117S (Homo sapiens, UniProt Q9UGC6, C117S); test: 1H-15N HSQC NMR binding to RGS17-RH C117S mutant; details: 1H-15N HSQC with RGS17-RH C117S mutant
T2 sequence (Q9UGC6 72-206 C117S): T1 sequence (Q9UGC6 72-206) with C46S
Procedure, shortened: (§1)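 ¹⁵N-labelled RH domains (wild-type RGS4, or RGS17 with the C117S point mutation) were expressed in E. coli BL21-CodonPlus(DE3)-RIPL in M9 medium with 1 g/L ¹⁵NH₄Cl. The His₆ tag was removed with TEV protease, and protein was purified by Ni-IMAC and size exclusion. ¹H-¹⁵N HSQC spectra were recorded with fragment at 1 mM in 1% DMSO and overlaid on 1% DMSO control spectra.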

[4] = biological target: T3, RGS4-RH (Homo sapiens, UniProt P49798); test: 1H-15N HSQC NMR binding to RGS4-RH; details: 1H-15N HSQC with RGS4-RH
T3 sequence (P49798 51-179): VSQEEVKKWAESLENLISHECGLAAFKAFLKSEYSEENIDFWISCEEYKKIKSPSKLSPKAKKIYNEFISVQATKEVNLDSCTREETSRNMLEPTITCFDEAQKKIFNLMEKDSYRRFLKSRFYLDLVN
Procedure, shortened: as §1

[5] = biological target: T1, RGS17-RH; test: 1H-15N HSQC NMR fragment titration, chemical shift perturbation KD; format: binding; details: calculated from KD and number of heavy atoms
Procedure, shortened: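 100 μM ¹⁵N-RGS17-RH was titrated with fragment from 100 μM up to its solubility limit (generally 2–10 mM) in phosphate buffer, pH 7.6, and ¹H-¹⁵N HSQC spectra were recorded. CSP was taken as the distance between control and treated peak centres. Per-residue KD came from a quadratic binding fit and was averaged over residues. LE = (−2.3039·R·T/HA)·log(KD).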

[6] = biological target: T4, RGS17-RH GAP activity towards Gαi1 (R178M, A326S) (Homo sapiens, UniProt Q9UGC6); test: Malachite green GAP activity assay; format: biochemical; details: 1 mM fragment, 4.5 μM RGS17-RH
T4 sequence (Q9UGC6 72-206): T1 sequence (Q9UGC6 72-206)
Procedure, shortened: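 Free phosphate from GTP hydrolysis was detected colorimetrically with malachite green. Final concentrations were 300 μM GTP, 4.5 μM tag-free RGS17-RH and 1 mM fragment. Mean of n=3 independent experiments ± SEM.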

Row | RGS C117S Binding [3] | RGS4 Binding [4] | L.E. (ligand efficiency) [5] | Compound | effect on melting temperature of RGS17-RH (in words) [2] | other results
1 |  |  |  | CCN1C(=O)C=CC1=O [N-ethyl maleimide (NEM), N-ethyl maleimide, reference compound] |  | DACM labeling of RGS17-RH after pre-incubation [1]: decreased DACM labeling
2 | Yes | Yes | 0.31 | Oc1ccc(Sc2ccc(O)cc2)cc1 [Fragment 4] | melting temperature could not be accurately determined | inhibition of RGS17-RH GAP activity ([6]; 300 μM GTP): ~20%
3 |  |  | 0.23 | CSc1cc(-c2ccc(F)cc2)[nH]n1 [Fragment 5] |  | RGS C117S Binding ([3]; listed as 5): No; RGS C117S Binding ([3]; listed as fragment 5): did not bind; RGS4 Binding ([4]; listed as 5): No; RGS4 Binding ([4]; listed as fragment 5): did not bind
4 | Yes | Yes | 0.25 | OCCCCCOc1ccc(Cl)cc1 [Fragment 7] |  | 
5 | Yes | Yes | 0.25 | OCCCCn1cnc2cc(Cl)c(Cl)cc21 [Fragment 6] | not statistically significant | inhibition of RGS17-RH GAP activity (in words) ([6]; one-way ANOVA): lack of appreciable RGS17-RH GAP inhibition
